Screens from PubChem.
Rows were chosen to be rich in hits. Some 4.1% of all compounds tested hit in one or more screens of this group.
KCNQ1 act – human KCNQ1 channel potentiation or activation | P51787 | CHO-K1 KCNQ1, thallium flux FluxOR fluorescence; active compounds read high | B-score at 10 µM | 310,000 tested, 0.35% active | AID 2648;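 active = fluorescence ratio B-score, a plate-corrected score, at least three library SD, with initial intensity B-score within 5 SD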
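Test system: CHO-K1 cells stably expressing KCNQ1 / Medium: assay buffer / Also added: depolarizing K+/Tl+ stimulus, K2SO4 and Tl2SO4 each 12.5 mM in 5x stock / Incubation: 90 min dye loading and 20 min compound exposure, both at room temperature / Signal: thallium influx via FluxOR fluorescence, kinetic imaging / Evaluation: B score of baseline-normalized fluorescence ratio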
hERG protect – shields human hERG channel from block by proarrhythmic agents; Q12809; CHO-hERG, FluxOR thallium flux, dofetilide IC70 present; activation (rescue from dofetilide block), less the hit threshold, % at 10 µM; 310,000 tested, 0.51% active;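 active = activation above the mean of controls blocked by dofetilide plus 5 SD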;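 note: thallium influx through hERG after potassium depolarization seen as dye fluorescence rise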
KCNK9 inh – human KCNK9 channel inhibition; HEK293 KCNK9, FluxOR thallium flux fluorescence; active compounds read low; B-score at 10 µM; 310,000 tested, 1.2% active;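 active = ratio B-score over 3 SD below the library mean, with starting fluorescence within 5 SD of its mean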;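 note: negative B-score means less thallium flux so channel inhibition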
Cl transport mod – modulators of human KCC2 chloride dependent transport | Q9H2X9 | KCC2 cells, thallium flux FluoZin-2 fluorescence | B-score of Tl+ flux slope (higher = more flux/activation; lower = inhibition) at 10 µM | 190,000 tested, 2.2% active;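 active = thallium flux slope and its plate-corrected score both differing from the plate sample mean at a set confidence after two filtering rounds, in either direction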;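 note: slope of fluorescence scaled to starting intensity during 10 to 20 s after thallium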
KCNQ1 block – inhibitors of human KCNQ1 potassium channel. CHO-K1 KCNQ1, FluxOR thallium flux fluorescence; active compounds read high. AID 2642. 310,000 tested, 1.3% active. B-score at 10 µM;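 active = compounds whose thallium flux B-score, printed positive for inhibition, exceeds three library SD while starting fluorescence stays within three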;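 note: channel opened by potassium depolarization with thallium stimulus after 20 min compound exposure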
KCNK3 block – human KCNK3 channel inhibition, primary screen. AID 602410. O14649. 340,000 tested, 0.84% active. CHO-KCNK3 thallium flux, FluxOR fluorescence; active compounds read low. B-score at 10 µM;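 active = B-score under library mean minus 4 SD, starting fluorescence ratio at most library mean plus 5 SD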;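 note: more negative B-score means stronger inhibition of thallium flux through KCNK3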
KCNK9 inh conf – human KCNK9 inhibitor confirmation | shares compounds with KCNK9 inh | HEK293 KCNK9 cells, FluxOR thallium flux fluorescence | inhibition, % at 10 µM | 4,900 tested, 43% active;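 active = thallium signal inhibited by more than 5 SD of the compound-free buffer control wells, on both duplicate plates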;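 note: 0% = assay buffer control wells without compound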
Kir21 sel – tests whether KCNK9 modulators also affect mouse Kir2.1; 4,900 tested, 4% active; Kir2.1 cells, FluxOR thallium flux fluorescence; shares compounds with KCNK9 inh; inhibition, % at 10 µM;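 active = thallium signal drop more than 5 SD beyond the mean of the no-compound control wells, seen in both duplicate plates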;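 note: signal is fluorescence rise after thallium addition divided by baseline fluorescence; plate controls were assay buffer only for no effect and full block by chlorpromazine control for full effect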
Target sequence (P35561 whole entry, looked up): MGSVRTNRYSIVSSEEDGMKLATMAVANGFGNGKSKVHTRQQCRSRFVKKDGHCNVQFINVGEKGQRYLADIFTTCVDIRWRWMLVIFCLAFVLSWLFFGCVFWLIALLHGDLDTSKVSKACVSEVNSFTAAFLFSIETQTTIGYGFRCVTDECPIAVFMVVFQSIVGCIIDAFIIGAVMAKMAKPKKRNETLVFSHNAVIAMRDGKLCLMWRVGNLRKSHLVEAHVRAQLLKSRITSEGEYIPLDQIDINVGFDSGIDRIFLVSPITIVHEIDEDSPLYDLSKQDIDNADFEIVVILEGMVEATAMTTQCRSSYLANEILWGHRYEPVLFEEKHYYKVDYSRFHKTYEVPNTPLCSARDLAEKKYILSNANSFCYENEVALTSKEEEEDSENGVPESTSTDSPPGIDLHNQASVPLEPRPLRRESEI
KCNK9 uninduced – non-induced cell nonspecific activity of KCNK9 modulators; shares compounds with KCNK9 inh; non-induced KCNK9-HEK293, FluxOR thallium flux; inhibition, % at 10 µM; 4,900 tested, 40% active; AID 492997;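 active = thallium signal drop beyond 5 SD of the untreated control mean, on both duplicate plates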;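 note: plate controls were buffer only IC0 wells for no effect and SID17386958 at its maximal inhibitory level for full effect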
The depositor's hits bear a star.

For Cc1noc(C)c1CSc1nc2ccccc2c(=O)n1-c1ccc(Cl)cc1 the results were KCNQ1 act inactive, hERG protect -6, KCNK9 inh inactive, KCNQ1 block inactive, KCNK3 block inactive, KCNK9 inh conf inactive, Kir21 sel inactive and KCNK9 uninduced inactive.
Screening Cc1c(N(C(=O)c2ccccn2)C2(C(=O)NC3CCCCC3)CCCCC2)c(=O)n(-c2ccccc2)n1C returned KCNQ1 act inactive, hERG protect -4, KCNK9 inh inactive, Cl transport mod -1.8, KCNQ1 block inactive and KCNK3 block inactive.
Screening CCOC(=O)c1cc(-c2ccc(/C=C3/C(=O)N(c4ccc(C(=O)O)cc4)N=C3C)o2)ccc1Cl returned KCNQ1 act inactive, hERG protect -15, KCNK9 inh inactive, KCNQ1 block inactive, KCNK3 block inactive, KCNK9 inh conf inactive, Kir21 sel inactive and KCNK9 uninduced inactive.
Screening CCOc1ccccc1OCCOCCOc1ccccc1[N+](=O)[O-] returned KCNQ1 act inactive, hERG protect -13, KCNK9 inh inactive, Cl transport mod -1.4, KCNQ1 block inactive, KCNK3 block inactive, KCNK9 inh conf inactive, Kir21 sel inactive and KCNK9 uninduced inactive.
For Cc1c(C(=O)Nc2ccc(S(=O)(=O)NCC3CCCO3)cc2)cccc1[N+](=O)[O-] (centres undefined) the results were KCNQ1 act inactive, hERG protect -9, KCNK9 inh inactive, Cl transport mod -0.036, KCNQ1 block inactive and KCNK3 block inactive.
O=C(CCN1C(=O)/C(=C/c2ccccc2Cl)SC1=S)Nc1ccccc1C(=O)O was read as KCNQ1 act inactive, hERG protect -26, KCNK9 inh inactive, KCNQ1 block inactive, KCNK3 block inactive, KCNK9 inh conf inactive, Kir21 sel inactive and KCNK9 uninduced inactive.
COc1cccc(/C=C2\CCC(C3CCCC3)C2=O)c1OC (centres undefined) was read as KCNQ1 act inactive, hERG protect -4, KCNK9 inh inactive, KCNQ1 block inactive and KCNK3 block inactive.
Screening CCOC(=O)c1sc(/N=C/c2c(C)[nH]n(-c3ccccc3)c2=O)c(C#N)c1C returned KCNQ1 act inactive, hERG protect 1, KCNK9 inh inactive, Cl transport mod 1.9 and KCNQ1 block inactive.
O=C(CSc1nnc(-c2ccc(C(F)(F)F)cn2)s1)c1ccc(Cl)cc1 was read as KCNQ1 act inactive, hERG protect -7, KCNK9 inh inactive, Cl transport mod 0.9, KCNQ1 block inactive and KCNK3 block inactive.
`CCOC(=O)C1=C(C(=O)OCC)c2ccc(OC)c(OC)c2C1` gave KCNK3 block inactive.
`N#Cc1nc(Cc2ccccc2)oc1N1CCC(Cc2ccccc2)CC1` gave KCNQ1 act inactive, hERG protect -7, KCNK9 inh inactive, Cl transport mod -1.9, KCNQ1 block inactive, KCNK3 block inactive, KCNK9 inh conf inactive, Kir21 sel inactive and KCNK9 uninduced inactive.
`COc1ccc(C(=O)Nn2c(SCc3cccc([N+](=O)[O-])c3)nc3ccccc3c2=O)cc1` gave KCNQ1 act inactive, hERG protect -13, KCNK9 inh -12*, Cl transport mod 0.6, KCNQ1 block inactive, KCNK3 block inactive, KCNK9 inh conf 68%*, Kir21 sel inactive and KCNK9 uninduced 32%*.
CCOC(=O)c1c(CSc2ccc(C)cc2)n(C)c2cc(Br)c(O)c(CN(C)C)c12 was read as KCNQ1 act inactive, hERG protect -28, KCNK9 inh inactive, KCNQ1 block inactive and KCNK3 block inactive.
`CC1(C)NC(=S)NC1=S` gave KCNK3 block inactive.
For FC(F)(F)c1ccc(CSc2nccn2-c2ccccc2)cc1 the results were KCNQ1 act inactive, hERG protect -15, KCNK9 inh inactive, Cl transport mod 0.0017, KCNQ1 block inactive, KCNK3 block inactive, KCNK9 inh conf inactive, Kir21 sel inactive and KCNK9 uninduced inactive.
For COC(=O)c1ccc(S(=O)(=O)N2CCN(C(c3ccccc3)c3ccccc3)CC2)n1C the results were KCNQ1 act inactive, hERG protect -3, KCNK9 inh inactive, Cl transport mod -0.29, KCNQ1 block inactive, KCNK3 block inactive, KCNK9 inh conf inactive, Kir21 sel inactive and KCNK9 uninduced inactive.
`COc1c(Cl)cc(Cl)cc1C(=O)n1nc(C)cc1C` gave KCNQ1 act inactive, hERG protect -5, KCNK9 inh inactive, Cl transport mod 0.41, KCNQ1 block inactive, KCNK3 block inactive, KCNK9 inh conf inactive, Kir21 sel inactive and KCNK9 uninduced inactive.
Screening COc1ccc(C(=O)NNC(=S)NC(=O)c2cccs2)cc1 returned KCNQ1 act inactive, hERG protect -8, KCNK9 inh -9.1*, KCNQ1 block inactive, KCNK3 block inactive, KCNK9 inh conf inactive, Kir21 sel inactive and KCNK9 uninduced inactive.
`O=C(NCC1CCCO1)c1cc2c([nH]c3ccccc32)c(-c2cccc(Cl)c2)n1` (centres undefined) gave KCNQ1 act inactive, hERG protect -35, KCNK9 inh -11*, KCNQ1 block 12*, KCNK3 block inactive, KCNK9 inh conf inactive, Kir21 sel inactive and KCNK9 uninduced inactive.
Screening CC1=NN(c2ccc(Cl)cc2)C(=O)C1C(c1cccc(O)c1)c1c(C)[nH]n(-c2ccc(Cl)cc2)c1=O (centres undefined) returned KCNQ1 act inactive, hERG protect -3, KCNK9 inh inactive, Cl transport mod -0.77, KCNQ1 block inactive, KCNK3 block inactive, KCNK9 inh conf inactive, Kir21 sel inactive and KCNK9 uninduced inactive.
`COc1cc(Cl)cc2c1Sc1ccccc1/C2=C/CCN(C)C` gave KCNQ1 act inactive, hERG protect -19, KCNK9 inh inactive, KCNQ1 block inactive, KCNK3 block inactive, KCNK9 inh conf inactive, Kir21 sel inactive and KCNK9 uninduced inactive.
Screening CN1c2ccccc2C2(C)CCCC3=Cc4cccc([N+](=O)[O-])c4OC312 (centres undefined) returned KCNQ1 act inactive, hERG protect -20, KCNK9 inh -10*, Cl transport mod -0.043, KCNQ1 block inactive, KCNK3 block inactive, KCNK9 inh conf 57%*, Kir21 sel inactive and KCNK9 uninduced 35%*.
CC(=O)c1ccc(NC(=O)c2ccc(NC(=O)c3ccco3)cc2)cc1 was read as KCNQ1 act inactive, hERG protect -5, KCNK9 inh inactive, KCNQ1 block inactive and KCNK3 block inactive.
